From ChEMBL document CHEMBL6071141, “In vitro and in vivo evaluation of Bombesin-MMAE conjugates for targeted tumour therapy” (Eur J Med Chem, 2024)
Numbered stars: 1 amine (or outer) side, 2 acyl side, 3 side chain; on linkers, the order of the positions; unused ones are H or OH. Bridge positions count the residues as written; N and C are the ends. Square brackets hold non-standard residues; d marks the D form. Peptide text beside a SMILES is read from it. I, II: the chains in the order shown. * marks the point of attachment. Hexanoyl(6-succinimido-3yl) = O=C1CC([*:1])C(=O)N1CCCCCC(=O)[*:2]; Trp(3a,7a-dihydro) = N[C@@H](CC1=CNC2C=CC=CC12)C(=O)O; Dolaproine = CO[C@@H]([C@@H]1CCCN1)[C@@H](C)C(=O)O; X2 = O=C([C@H](CC1=CSC2C=CC=CC12)N[*:1])[*:2]; Dil = CC[C@H](C)[C@H](NC)[C@@H](CC(=O)O)OC; PABC = O=C(OCc1ccc(N[*:1])cc1)[*:2]; X3 = C[C@@H](N*)[C@@H](O)c1ccccc1; Cit = NC(=O)NCCC[C@H](N)C(=O)O; PEG4 = NCCOCCOCCOCCOCCC(=O)O; NMeV = CN[C@H](C(=O)O)C(C)C; Nle = CCCC[C@H](N)C(=O)O

Key:
[1] = Cytotoxicity against human PC-3 cells assessed as inhibition of cell growth incubated for 72 hrs and followed by treated with compound continued incubation for further 72 hrs (double treatment) after retreatment of compound by CellTiter 96 aqueous assay; format: toxicity, cell-based
Outline: (§1)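 PC-3 or MDA-MB-231 cells were treated the day after seeding with serial dilutions, from 2000 nM for conjugates and 100 nM for MMAE, for 72 h. Then the assay was stopped, or run 72 h more after a medium change (single) or re-treatment (double). Controls got 0.05 % DMSO. Read-out was MTS absorbance at 490 nm after 90 min. IC50 by non-linear regression; ≥2 experiments, triplicates.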

[2] = Metabolic stability in human plasma assessed as half life at 5 uM measured upto 24 hrs by LC-HRMS analysis; format: ADME, cell-free
Outline: (§2)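 Conjugates at 5 μM were incubated in human or mouse plasma at 37 °C, in duplicate. Samples were taken at t0, 0.25, 0.5, 1, 2, 4 and 24 h and quenched with 1 % formic acid in MeCN (2× volume). After centrifugation (14000 rpm, 4 °C), supernatants were diluted 1:1 with water and analysed by LC-HRMS.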

[3] = Cytotoxicity against human MDA-MB-231 cells assessed as inhibition of cell growth incubated with compound for 72 hrs followed by further incubated for 72 hrs (single treatment) by CellTiter 96 aqueous assay; format: toxicity, cell-based; outline: as §1
[4] = Cytotoxicity against human cells MDA-MB-231 assessed as inhibition of cell growth incubated for 72 hrs by CellTiter 96 aqueous assay; format: toxicity, cell-based; conditions: MDA-MB-231 cells; outline: as §1
[5] = Cytotoxicity against human PC-3 cells assessed as inhibition of cell growth incubated with compound for 72 hrs followed by further incubated for 72 hrs (single treatment) by CellTiter 96 aqueous assay; format: toxicity, cell-based; outline: as §1
[6] = Cytotoxicity against human MDA-MB-231 cells assessed as inhibition of cell growth incubated for 72 hrs and followed by treated with compound continued incubation for further 72 hrs (double treatment) after retreatment of compound by CellTiter 96 aqueous assay; format: toxicity, cell-based; outline: as §1
[7] = Cytotoxicity against human PC-3 cells assessed as inhibition of cell growth incubated for 72 hrs by CellTiter 96 aqueous assay; format: toxicity, cell-based; outline: as §1
[8] = Metabolic stability in mouse plasma assessed as half life at 5 uM measured upto 24 hrs by LC-HRMS analysis; format: ADME, cell-free; outline: as §2
[9] = target: T1, Gastrin-releasing peptide receptor (Homo sapiens, UniProt P30550); test: Displacement of 125 I- [Tyr4] from bombesin receptor 2 in human PC-3 cells assessed as inhibition by radioligand displacement assay; format: cell-based
Outline: (§3)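 Competition binding on membrane preparations from PC-3 or MDA-MB-231 cells against ¹²⁵I-[Tyr⁴]-bombesin, with conjugates at 10 μM–10 pM. IC50 was taken as the concentration giving 50 % inhibition of tracer binding.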

[10] = target: T1, Gastrin-releasing peptide receptor; test: Displacement of 125 I- [Tyr4] from bombesin receptor 2 in human MDA-MB-231 cells assessed as inhibition by radioligand displacement assay; format: cell-based; outline: as §3
[11] = Displacement of 125 I- [Tyr4] from bombesin receptor 1 (unknown origin) assessed as inhibition by radioligand competitive binding assay; design: species or system Homo sapiens
[12] = target: T2, Bombesin receptor subtype-3 (Homo sapiens, UniProt P32247); test: Displacement of 125 I- [Tyr4] from bombesin receptor 3 (unknown origin) assessed as inhibition by radioligand competitive binding assay
T2 sequence (P32247 whole entry): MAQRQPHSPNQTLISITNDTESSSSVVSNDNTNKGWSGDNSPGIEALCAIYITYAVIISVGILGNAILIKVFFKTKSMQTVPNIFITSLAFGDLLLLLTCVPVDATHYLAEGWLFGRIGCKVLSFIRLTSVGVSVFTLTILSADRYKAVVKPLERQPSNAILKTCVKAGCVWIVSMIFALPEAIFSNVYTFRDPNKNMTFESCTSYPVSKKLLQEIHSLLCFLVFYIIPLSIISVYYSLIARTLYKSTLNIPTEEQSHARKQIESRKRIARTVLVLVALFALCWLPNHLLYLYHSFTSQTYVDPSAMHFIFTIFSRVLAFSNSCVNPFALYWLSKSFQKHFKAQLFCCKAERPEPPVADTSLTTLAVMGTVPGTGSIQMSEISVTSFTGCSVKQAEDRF

[13] = target: T1, Gastrin-releasing peptide receptor; test: Displacement of 125 I- [Tyr4] from bombesin receptor 2 (unknown origin) assessed as inhibition by radioligand competitive binding assay

T1 sequence (P30550 whole entry): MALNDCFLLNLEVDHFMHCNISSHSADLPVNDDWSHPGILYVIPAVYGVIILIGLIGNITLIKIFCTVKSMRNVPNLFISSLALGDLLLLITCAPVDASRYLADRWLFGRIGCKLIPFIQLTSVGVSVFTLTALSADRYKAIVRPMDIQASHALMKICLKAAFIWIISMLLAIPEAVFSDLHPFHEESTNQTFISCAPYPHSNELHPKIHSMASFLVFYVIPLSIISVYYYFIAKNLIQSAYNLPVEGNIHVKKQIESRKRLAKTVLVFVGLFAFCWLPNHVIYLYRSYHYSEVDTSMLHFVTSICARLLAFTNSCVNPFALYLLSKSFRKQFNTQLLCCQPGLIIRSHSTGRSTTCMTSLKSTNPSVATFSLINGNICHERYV

## CC[C@H](C)[C@@H]([C@@H](CC(=O)N1CCC[C@H]1[C@H](OC)[C@@H](C)C(=O)N[C@H](C)[C@@H](O)c1ccccc1)OC)N(C)C(=O)[C@@H](NC(=O)[C@H](C(C)C)N(C)C(=O)OCc1ccc(NC(=O)[C@H](CCCNC(N)=O)NC(=O)[C@@H](NC(=O)CCCCCN2C(=O)CC(SC[C@H](NC(C)=O)C(=O)N[C@H](Cc3ccccc3)C(=O)N[C@@H](CCC(N)=O)C(=O)N[C@@H](Cc3c[nH]c4ccccc34)C(=O)N[C@@H](C)C(=O)N[C@H](C(=O)NCC(=O)N[C@@H](Cc3c[nH]cn3)C(=O)N[C@@H](CC(C)C)[C@@H](O)CC(=O)N[C@@H](CC(C)C)C(N)=O)C(C)C)C2=O)C(C)C)cc1)C(C)C (some centres undefined)
[1]
  IC50 at 144 h: 92.1 nM
[2]
  half-life at 5 µM: 8.2 h
[3]
  IC50 at 144 h: 202 nM
[4]
  IC50 at 72 h: 888 nM
[5]
  IC50 at 144 h: 101 nM
[6]
  IC50 at 144 h: 155 nM
[7]
  IC50 at 72 h: 718 nM
[8]
  half-life at 5 µM: 7.2 min

## CCCC[C@H](NC(=O)[C@H](CC(C)C)NC(=O)[C@H](Cc1c[nH]cn1)NC(=O)CNC(=O)[C@@H](NC(=O)[C@H](C)NC(=O)[C@H](CC1=CSC2C=CC=CC12)NC(=O)[C@H](CCC(N)=O)NC(=O)[C@H](CC(N)=O)NC(=O)CCOCCOCCOCCOCCNC(=O)[C@H](CSC1CC(=O)N(CCCCCC(=O)N[C@@H](CCC(=O)O)C(=O)NCC(=O)N[C@@H](CCCNC(N)=O)C(=O)Nc2ccc(COC(=O)N(C)[C@H](C(=O)N[C@H](C(=O)N(C)[C@@H]([C@@H](C)CC)[C@@H](CC(=O)N3CCC[C@H]3[C@H](OC)[C@@H](C)C(=O)N[C@H](C)[C@@H](O)c3ccccc3)OC)C(C)C)C(C)C)cc2)C1=O)NC(C)=O)C(C)C)C(N)=O (some centres undefined) (I: Ac-C[PEG4]NQ[X2]AVGHL[Nle]-NH2 / II: EG[Cit][PABC][NMeV]V[Dil][Dolaproine]-X3; linker I:1-II:N via Hexanoyl(6-succinimido-3yl))
[1]
  IC50 at 144 h: 165 nM
[3]
  IC50 at 144 h: 268 nM
[9]
  IC50: 80.7 nM
[4]
  IC50 at 72 h: 1260 nM
[5]
  IC50 at 144 h: 216 nM
[10]
  IC50: 82.4 nM
[6]
  IC50 at 144 h: 217 nM
[7]
  IC50 at 72 h: 782 nM

## CCCC[C@H](NC(=O)[C@H](CC(C)C)NC(=O)[C@H](Cc1c[nH]cn1)NC(=O)CNC(=O)[C@@H](NC(=O)[C@H](C)NC(=O)[C@H](CC1=CNC2C=CC=CC12)NC(=O)[C@H](CCC(N)=O)NC(=O)[C@H](CC(N)=O)NC(=O)CCOCCOCCOCCOCCNC(=O)[C@H](CSC1CC(=O)N(CCCCCC(=O)N[C@@H](CCC(=O)O)C(=O)NCC(=O)N[C@@H](CCCNC(N)=O)C(=O)Nc2ccc(COC(=O)N(C)[C@H](C(=O)N[C@H](C(=O)N(C)[C@@H]([C@@H](C)CC)[C@@H](CC(=O)N3CCC[C@H]3[C@H](OC)[C@@H](C)C(=O)N[C@H](C)[C@@H](O)c3ccccc3)OC)C(C)C)C(C)C)cc2)C1=O)NC(C)=O)C(C)C)C(N)=O (some centres undefined) (I: Ac-C[PEG4]NQ[Trp(3a,7a-dihydro)]AVGHL[Nle]-NH2 / II: EG[Cit][PABC][NMeV]V[Dil][Dolaproine]-X3; linker I:1-II:N via Hexanoyl(6-succinimido-3yl))
[1]
  IC50 at 144 h: 200 nM
[3]
  IC50 at 144 h: 270 nM
[9]
  IC50: 83.2 nM
[4]
  IC50 at 72 h: 1260 nM
[5]
  IC50 at 144 h: 248 nM
[10]
  IC50: 79.3 nM
[6]
  IC50 at 144 h: 217 nM
[7]
  IC50 at 72 h: 830 nM

## CCCC[C@H](NC(=O)[C@H](CC(C)C)NC(=O)[C@H](Cc1c[nH]cn1)NC(=O)CNC(=O)[C@@H](NC(=O)[C@H](C)NC(=O)[C@H](CC1=CNC2C=CC=CC12)NC(=O)[C@H](CCC(N)=O)NC(=O)[C@H](CC(N)=O)NC(=O)CCOCCOCCOCCOCCNC(=O)[C@H](CSC1CC(=O)N(CCCCCC(=O)N[C@@H](CCC(=O)O)C(=O)N[C@H](C(=O)N[C@@H](CCCNC(N)=O)C(=O)Nc2ccc(COC(=O)N(C)[C@H](C(=O)N[C@H](C(=O)N(C)[C@@H]([C@@H](C)CC)[C@@H](CC(=O)N3CCC[C@H]3[C@H](OC)[C@@H](C)C(=O)N[C@H](C)[C@@H](O)c3ccccc3)OC)C(C)C)C(C)C)cc2)C(C)C)C1=O)NC(C)=O)C(C)C)C(N)=O (some centres undefined) (I: Ac-C[PEG4]NQ[Trp(3a,7a-dihydro)]AVGHL[Nle]-NH2 / II: EV[Cit][PABC][NMeV]V[Dil][Dolaproine]-X3; linker I:1-II:N via Hexanoyl(6-succinimido-3yl))
[1]
  IC50 at 144 h: 12.6 nM
[3]
  IC50 at 144 h: 60.1 nM
[9]
  IC50: 101 nM
[4]
  IC50 at 72 h: 344 nM
[5]
  IC50 at 144 h: 18.2 nM
[10]
  IC50: 97.4 nM
[6]
  IC50 at 144 h: 52.7 nM
[7]
  IC50 at 72 h: 64.1 nM

## CC[C@H](C)[C@@H]([C@@H](CC(=O)N1CCC[C@H]1[C@H](OC)[C@@H](C)C(=O)N[C@H](C)[C@@H](O)c1ccccc1)OC)N(C)C(=O)[C@@H](NC(=O)[C@H](C(C)C)N(C)C(=O)OCc1ccc(NC(=O)[C@H](CCCNC(N)=O)NC(=O)CNC(=O)[C@H](CCC(=O)O)NC(=O)CCCCCN2C(=O)CC(SC[C@H](NC(C)=O)C(=O)NCCOCCOCCOCCOCCC(=O)N[C@H](Cc3ccccc3)C(=O)N[C@@H](CCC(N)=O)C(=O)N[C@@H](CC3=CSC4C=CC=CC34)C(=O)N[C@@H](C)C(=O)N[C@H](C(=O)NCC(=O)N[C@@H](Cc3c[nH]cn3)C(=O)N[C@@H](CC(C)C)[C@@H](O)CC(=O)N[C@@H](CC(C)C)C(N)=O)C(C)C)C2=O)cc1)C(C)C (some centres undefined)
[1]
  IC50 at 144 h: 116 nM
[3]
  IC50 at 144 h: 171 nM
[9]
  IC50: 71.1 nM
[4]
  IC50 at 72 h: 943 nM
[5]
  IC50 at 144 h: 142 nM
[10]
  IC50: 76.9 nM
[6]
  IC50 at 144 h: 130 nM
[7]
  IC50 at 72 h: 586 nM

## CC(=O)N[C@@H](CS)C(=O)N[C@H](Cc1ccccc1)C(=O)N[C@@H](CCC(N)=O)C(=O)N[C@@H](Cc1c[nH]c2ccccc12)C(=O)N[C@@H](C)C(=O)N[C@H](C(=O)N(C)CC(=O)N[C@@H](Cc1c[nH]cn1)C(=O)N[C@@H](CC(C)C)[C@@H](O)CC(=O)N[C@@H](CC(C)C)C(N)=O)C(C)C
[11]
  IC50: > 10000 nM
[12]
  IC50: 3600 nM
[13]
  IC50: 36.3 nM

## CC(=O)N[C@H](Cc1ccccc1)C(=O)N[C@@H](CCC(N)=O)C(=O)N[C@@H](Cc1c[nH]c2ccccc12)C(=O)N[C@@H](C)C(=O)N[C@H](C(=O)NCC(=O)N[C@@H](Cc1c[nH]cn1)C(=O)N[C@@H](CC(C)C)[C@@H](O)CC(=O)N[C@@H](CC(C)C)C(=O)N[C@@H](CS)C(N)=O)C(C)C
[11]
  IC50: > 10000 nM
[12]
  IC50: 10.1 nM
[13]
  IC50: > 10000 nM

## CCCC[C@H](NC(=O)C[C@H](O)[C@H](CC(C)C)NC(=O)[C@H](Cc1c[nH]cn1)NC(=O)CCNC(=O)[C@@H](NC(=O)[C@H](C)NC(=O)[C@H](Cc1c[nH]c2ccccc12)NC(=O)[C@H](CCC(N)=O)NC(=O)[C@@H](Cc1ccccc1)NC(=O)[C@H](CS)NC(C)=O)C(C)C)C(N)=O
[11]
  IC50: > 10000 nM
[12]
  IC50: > 10000 nM
[13]
  IC50: 2180 nM
